Reference: ChEMBL document CHEMBL5042548, “Multiparameter Optimization of Oxidative Phosphorylation Inhibitors for the Treatment of Pancreatic Cancer” (J Med Chem, 2022)
Calls of active or inactive are those of the source. The rule behind the calls is not given here.

Assays:
[1] = Inhibition of oxidative phosphorylation in human MIA PaCa-2 cells assessed as reduction in ATP production incubated for 24 hrs in glucose-containing medium by celltiter-glo luminescence cell viability assay; type: functional, cell-based; conditions: MIA PaCa-2, 24 h
In short: (§1)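 MIA PaCa-2 cells are seeded at 10000 cells/well in glucose RPMI + 10% FBS or in glucose-free RPMI + 10 mM galactose + 10% FBS. Total ATP is measured by CellTiter-Glo luminescence 24 h after compound. IC50 is by nonlinear regression; ≥3 independent experiments.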

[2] = Metabolic stability in human liver microsomes assessed as half life at 10 uM measured up to 60 mins in presence of NADPH by LC-MS/MS analysis; type: ADME, Microsome; conditions: liver microsomes
[3] = Metabolic stability in mouse liver microsomes assessed as half life at 10 uM measured up to 60 mins in presence of NADPH by LC-MS/MS analysis; type: ADME, Microsome; conditions: liver microsomes
[4] = AUC (0 to infinity) in CD-1 mouse at 10 mg/kg, po; type: ADME, organism-based; design: route oral, time infinity, dose 10 mg/kg; conditions: in vivo
In short: (§2)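 Plasma PK in CD-1 mice after single i.v. (2 mg/kg) or p.o. (10 mg/kg) dosing. Parameters come from non-compartmental analysis. Bioavailability = (AUC_po×Dose_iv)/(AUC_iv×Dose_po)×100%. Terminal t1/2 is taken from ≥3 points in the terminal phase.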

[5] = Terminal elimination half life in CD-1 mouse at 10 mg/kg, po; type: ADME, organism-based; conditions: in vivo, read-out: LambdaZ (converted); in short: as §2
[6] = AUC(0 to t) in CD-1 mouse at 2 mg/kg, iv; type: ADME, organism-based; design: dose 2 mg/kg; conditions: in vivo; in short: as §2
[7] = Toxicity in C57BL/6 mouse allografted with mouse Panc02 cells assessed as drug tolerability at 10 mg/kg, po administered once a day for 28 days; type: organism-based; conditions: in vivo, 672 h, time 28 day
[8] = Initial plasma concentration in CD-1 mouse at 2 mg/kg, iv; type: ADME, organism-based; in short: as §2
[9] = Terminal elimination half life in CD-1 mouse at 2 mg/kg, iv; type: ADME, organism-based; conditions: in vivo, read-out: LambdaZ (converted); in short: as §2
BXPC-3 = experiment: Cytotoxicity against human BXPC-3 cells assessed as inhibition of cell growth incubated for overnight in glucose-containing medium followed by compound addition and measured after 7 days by MTT assay; type: functional, cell-based; conditions: BXPC-3, 168 h
In short: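 7-day MTT in glucose medium (RPMI 1640 + 10% FBS). Seeding is 200 cells/well for MIA PaCa-2 and 300 cells/well for BxPC-3, overnight at 37 °C, 5% CO2, before compound. MTT 3 mg/mL is added for 4 h, then DMSO, and absorbance is read at 570 nm. IC50 is by nonlinear regression; ≥3 independent experiments.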

[10] = Oral bioavailability in CD-1 mouse at 10 mg/kg; type: ADME, organism-based; conditions: in vivo; in short: as §2
[11] = Volume of distribution at steady state in CD-1 mouse at 2 mg/kg, iv; type: ADME, organism-based; conditions: in vivo, read-out: Vdss; in short: as §2
[12] = Inhibition of oxidative phosphorylation complex I in human MIA PaCa-2 cells assessed as reduction in NAD+/NADH ratio incubated for 48 hrs in glucose-containing medium by NAD/NADH-Glo assay; type: cell-based; conditions: MIA PaCa-2, 48 h
In short: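 MIA PaCa-2 cells at 5×10^3/well are treated next day for 48 h in RPMI 1640 + 10% FBS. After a PBS wash, cells are lysed with bicarbonate buffer/1% DTAB. Lysate is split: NAD+ with 0.4 N HCl at 60 °C for 15 min, NADH heated directly, then neutralized. NAD/NADH-Glo luminescence is read after 30 min. IC50 is by nonlinear regression.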

[13] = Clearance in CD-1 mouse at 2 mg/kg, iv; type: ADME, organism-based; conditions: in vivo; in short: as §2
[14] = Clearance in CD-1 mouse at 10 mg/kg, po; type: ADME, organism-based; conditions: in vivo; in short: as §2
Panc02 = experiment: Antitumor activity against Panc02 cells allografted in C57BL/6 mouse syngeneic model assessed as tumor growth inhibition at 10 mg/kg, po administered once daily for 28 days and measured twice per week; type: functional, organism-based; conditions: time 28.0 day
In short: (§3)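 Female C57BL/6 mice, 6-10 weeks old, get 5×10^6 Pan02 cells s.c. in the right flank and are randomized at ~100 mm3 (n = 5/group). Dosing is daily for 28 days. Vehicle is 10% DMSO/50% PG/40% saline, except 15 mg/kg uses 10% DMSO/60% PG/30% saline. Caliper volume (length×width²)/2 and body weight are recorded twice weekly.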

MIA PaCa-2 [15] = experiment: Cytotoxicity against human MIA PaCa-2 cells assessed as inhibition of cell growth incubated for overnight in galactose-containing medium followed by compound addition and measured after 3 days by MTT assay; type: functional, cell-based; conditions: MIA PaCa-2, 72 h
In short: (§4)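 MIA PaCa-2 3-day MTT in glucose medium (RPMI 1640 + 10% FBS) or galactose medium (glucose-free RPMI + 10 mM galactose + 10% FBS). Galactose wells are seeded at 8000 cells/well. MTT read-out is at 570 nm after DMSO solubilization. IC50 is by nonlinear regression; ≥3 independent experiments.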

MIA PaCa-2 [16] = experiment: Cytotoxicity against human MIA PaCa-2 cells assessed as inhibition of cell growth incubated for overnight in glucose-containing medium followed by compound addition and measured after 3 days by MTT assay; type: functional, cell-based; conditions: MIA PaCa-2, 72 h; in short: as §4
[17] = Toxicity in C57BL/6 mouse allografted with mouse Panc02 cells assessed as body weight loss at 10 mg/kg, po administered once a day for 28 days and measured twice per week; type: organism-based; conditions: in vivo, 672 h, time 28 day; in short: as §3
[18] = AUC(0 to t) in CD-1 mouse at 10 mg/kg, po; type: ADME, organism-based; design: dose 10 mg/kg; conditions: in vivo; in short: as §2
[19] = Inhibition of oxidative phosphorylation in human MIA PaCa-2 cells assessed as reduction in ATP production incubated for 24 hrs in galactose-containing medium by celltiter-glo luminescence cell viability assay; type: functional, cell-based; conditions: MIA PaCa-2, 24 h; in short: as §1
[20] = AUC (0 to infinity) in CD-1 mouse at 2 mg/kg, iv; type: ADME, organism-based; design: route intravenous, time infinity, dose 2 mg/kg; conditions: in vivo; in short: as §2

`CC(C)S(=O)(=O)c1ccc(S(=O)(=O)N2CCC[C@@H](C(=O)N3CCC(F)(F)CC3)C2)cc1` gave an IC50 [1] greater than 3000 nM, a half-life at 10 µM [2] greater than 1 h and a half-life at 10 µM [3] greater than 1 h. For the same compound, the AUC(0-inf) [4] was 0.417 µM·h, the half-life [5] was 3.06 h and the AUC(0-t) [6] was 0.65 µM·h. For the same compound, the Activity [7] was “Non-Toxic”, the C0 [8] was 354 ng/mL and the half-life [9] was 1.42 h. It also gave an IC50 (BXPC-3) of 50 nM, an F [10] of 11.3% and a Vd [11] of 5.2 L/kg. The IC50 [12] was 3.6 nM, the clearance [13] was 106 mL/min/kg and the CL/F [14] was 835 mL/min/kg. For the same compound, the Activity (Panc02) was “Active”, the IC50 (MIA PaCa-2 [15]) was 9.1 nM and the IC50 (MIA PaCa-2 [16]) was greater than 3000 nM. The Activity [17] was “Non-Toxic”, the AUC(0-t) [18] was 0.368 µM·h and the IC50 [19] was 11 nM. For the same compound, the AUC(0-inf) [20] was 0.657 µM·h.
